# Where “and” joins values, the source holds several entries; their conditions need not be identical. Identical values can stand only once.
# Tested on: U2OS
# Test: Multiplex assay against U2OS
# Type: toxicity, cell-based
# Conditions: human
# Outline: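 Live cells carried four stains from seeding: Hoechst33342, BioTracker Green Microtubule Cytoskeleton Dye, MitoTracker Red and Annexin V Alexa Fluor 680. They were imaged on a CQ1 microscope at 37°C and 5% CO2 after compound addition. Using CellPathfinder machine-learning gating, cells were split into Hoechst high-intensity objects or normal cells, normal cells into healthy, pyknosed or fragmented nuclei, and pyknosed cells into mitotic or apoptotic; tubulin, mitochondrial-mass and membrane-permeability phenotypes are per cents of healthy-nucleus cells.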
# [1] = 12 h, 1 µM, compound concentration 1 uM
# [2] = 12 h, 10 µM, compound concentration 10 uM
# [3] = 24 h, 1 µM, compound concentration 1 uM
# [4] = 24 h, 10 µM, compound concentration 10 uM
# [5] = 48 h, 1 µM, compound concentration 1 uM
# [6] = 48 h, 10 µM, compound concentration 10 uM
smiles,measurement,setting,value
Cc1nc2ccc(Oc3ccc(F)cc3)cc2c(=O)n1C[C@H]1CCCN(C(C)C)C1.Cl,Population Apoptotic (%),[1],83% and 60%
same,Population Fragmented Nuclei (%),[1],25% and 14%
same,Population Healthy Nuclei (%),[1],64% and 81%
same,Population Hoechst High Intensity Objects (%),[1],3% and 1%
same,Population Membrane Permeable-Phenotype (%),[1],9% and 17%
same,Population Mitochondria Different-Phenotype (%),[1],3% and 7%
same,Population Mitotic Cells (%),[1],16% and 40%
same,Population Normal (%),[1],96% and 98%
same,Population Pyknosed Nuclei (%),[1],10% and 4%
same,Population Tubulin-Different-Phenotype (%),[1],7% and 9%
same,Total Cell Count,[1],244 and 125
same,Population Apoptotic (%),[2],65% and 78%
same,Population Fragmented Nuclei (%),[2],25% and 24%
same,Population Healthy Nuclei (%),[2],59% and 58%
same,Population Hoechst High Intensity Objects (%),[2],3% and 4%
same,Population Membrane Permeable-Phenotype (%),[2],58% and 25%
same,Population Mitochondria Different-Phenotype (%),[2],61% and 75%
same,Population Mitotic Cells (%),[2],35% and 21%
same,Population Normal (%),[2],96% and 95%
same,Population Pyknosed Nuclei (%),[2],15% and 17%
same,Population Tubulin-Different-Phenotype (%),[2],63% and 47%
same,Population Apoptotic (%),[3],78% and 80%
same,Population Fragmented Nuclei (%),[3],23% and 21%
same,Population Healthy Nuclei (%),[3],65% and 71%
same,Population Hoechst High Intensity Objects (%),[3],4% and 2%
same,Population Membrane Permeable-Phenotype (%),[3],7% and 11%
same,Population Mitochondria Different-Phenotype (%),[3],5% and 9%
same,Population Mitotic Cells (%),[3],21% and 20%
same,Population Normal (%),[3],95% and 97%
same,Population Pyknosed Nuclei (%),[3],10% and 6%
same,Population Tubulin-Different-Phenotype (%),[3],4% and 8%
same,Total Cell Count,[3],276 and 146
same,Population Apoptotic (%),[4],77% and 76%
same,Population Fragmented Nuclei (%),[4],25% and 22%
same,Population Healthy Nuclei (%),[4],57% and 52%
same,Population Hoechst High Intensity Objects (%),[4],4% and 6%
same,Population Membrane Permeable-Phenotype (%),[4],37% and 22%
same,Population Mitochondria Different-Phenotype (%),[4],63% and 62%
same,Population Mitotic Cells (%),[4],22% and 23%
same,Population Normal (%),[4],95% and 93%
same,Population Pyknosed Nuclei (%),[4],16% and 24%
same,Population Tubulin-Different-Phenotype (%),[4],47% and 40%
same,Population Apoptotic (%),[5],84% and 93%
same,Population Fragmented Nuclei (%),[5],19%
same,Population Healthy Nuclei (%),[5],69% and 72%
same,Population Hoechst High Intensity Objects (%),[5],1% and 0%
same,Population Membrane Permeable-Phenotype (%),[5],7%
same,Population Mitochondria Different-Phenotype (%),[5],5%
same,Population Mitotic Cells (%),[5],15% and 6%
same,Population Normal (%),[5],98% and 99%
same,Population Pyknosed Nuclei (%),[5],10% and 7%
same,Population Tubulin-Different-Phenotype (%),[5],4% and 6%
same,Total Cell Count,[5],371 and 213
same,Population Apoptotic (%),[6],77% and 88%
same,Population Fragmented Nuclei (%),[6],29%
same,Population Healthy Nuclei (%),[6],54% and 51%
same,Population Hoechst High Intensity Objects (%),[6],5% and 8%
same,Population Membrane Permeable-Phenotype (%),[6],29% and 27%
same,Population Mitochondria Different-Phenotype (%),[6],36% and 41%
same,Population Mitotic Cells (%),[6],22% and 11%
same,Population Normal (%),[6],94% and 91%
same,Population Pyknosed Nuclei (%),[6],16% and 19%
same,Population Tubulin-Different-Phenotype (%),[6],23% and 35%
O=C(NCC(=O)N1CC[C@H](N[C@H]2CC[C@@](O)(c3ccc(-c4ncccn4)cn3)CC2)C1)c1cccc(C(F)(F)F)c1 [PF-4136309],Population Apoptotic (%),[1],79% and 93%
same,Population Fragmented Nuclei (%),[1],25% and 13%
same,Population Healthy Nuclei (%),[1],64% and 74%
same,Population Hoechst High Intensity Objects (%),[1],1% and 4%
same,Population Membrane Permeable-Phenotype (%),[1],6% and 11%
same,Population Mitochondria Different-Phenotype (%),[1],3% and 5%
same,Population Normal (%),[1],98% and 95%
same,Population Pyknosed Nuclei (%),[1],9% and 12%
same,Population Tubulin-Different-Phenotype (%),[1],4% and 8%
same,Total Cell Count,[1],249 and 138
same,Population Apoptotic (%),[2],68% and 60%
same,Population Fragmented Nuclei (%),[2],25% and 22%
same,Population Healthy Nuclei (%),[2],62% and 66%
same,Population Hoechst High Intensity Objects (%),[2],4% and 1%
same,Population Membrane Permeable-Phenotype (%),[2],15% and 25%
same,Population Mitochondria Different-Phenotype (%),[2],4% and 10%
same,Population Mitotic Cells (%),[2],31% and 40%
same,Population Normal (%),[2],95% and 98%
same,Population Pyknosed Nuclei (%),[2],12% and 11%
same,Population Tubulin-Different-Phenotype (%),[2],9% and 11%
same,Total Cell Count,[2],242 and 90
same,Population Apoptotic (%),[3],80% and 91%
same,Population Fragmented Nuclei (%),[3],22% and 16%
same,Population Healthy Nuclei (%),[3],69% and 76%
same,Population Hoechst High Intensity Objects (%),[3],1% and 3%
same,Population Membrane Permeable-Phenotype (%),[3],4% and 5%
same,Population Mitochondria Different-Phenotype (%),[3],2% and 4%
same,Population Mitotic Cells (%),[3],20% and 8%
same,Population Normal (%),[3],98% and 96%
same,Population Pyknosed Nuclei (%),[3],8% and 7%
same,Population Tubulin-Different-Phenotype (%),[3],2%
same,Total Cell Count,[3],304 and 169
same,Population Apoptotic (%),[4],83% and 75%
same,Population Fragmented Nuclei (%),[4],23% and 21%
same,Population Healthy Nuclei (%),[4],62% and 70%
same,Population Hoechst High Intensity Objects (%),[4],3% and 0%
same,Population Membrane Permeable-Phenotype (%),[4],10% and 15%
same,Population Mitochondria Different-Phenotype (%),[4],3% and 11%
same,Population Mitotic Cells (%),[4],16% and 25%
same,Population Normal (%),[4],96% and 99%
same,Population Pyknosed Nuclei (%),[4],13% and 7%
same,Population Tubulin-Different-Phenotype (%),[4],3% and 7%
same,Total Cell Count,[4],271 and 102
same,Population Apoptotic (%),[5],87% and 96%
same,Population Fragmented Nuclei (%),[5],14% and 12%
same,Population Healthy Nuclei (%),[5],74% and 75%
same,Population Hoechst High Intensity Objects (%),[5],2% and 3%
same,Population Membrane Permeable-Phenotype (%),[5],4% and 6%
same,Population Mitochondria Different-Phenotype (%),[5],3%
same,Population Mitotic Cells (%),[5],12% and 4%
same,Population Normal (%),[5],97% and 96%
same,Population Pyknosed Nuclei (%),[5],11%
same,Population Tubulin-Different-Phenotype (%),[5],3% and 4%
same,Total Cell Count,[5],443 and 224
same,Population Apoptotic (%),[6],69% and 92%
same,Population Fragmented Nuclei (%),[6],22% and 20%
same,Population Healthy Nuclei (%),[6],61% and 60%
same,Population Hoechst High Intensity Objects (%),[6],4% and 0%
same,Population Membrane Permeable-Phenotype (%),[6],9% and 15%
same,Population Mitochondria Different-Phenotype (%),[6],5% and 8%
same,Population Normal (%),[6],95% and 100%
same,Population Pyknosed Nuclei (%),[6],15% and 18%
same,Population Tubulin-Different-Phenotype (%),[6],4%
same,Total Cell Count,[6],360 and 138

# — ChEMBL document CHEMBL5724801, “EUbOPEN Chemogenomics Library - Multiplex” (2024)
